Data: ChEMBL document CHEMBL2062428, “Cyclooxygenase-1-selective inhibitors based on the (E)-2'-des-methyl-sulindac sulfide scaffold” (J Med Chem, 2012)
Activity calls are given as the source filed them. No cut-off for these calls is given here.

What was measured:
[1] = molecular target: T1, Prostaglandin G/H synthase 1 (Ovis aries) (UniProt P05979); assay: Inhibition of ovine COX-1 using [14C] arachidonic acid as substrate at 4 uM preincubated for 17 mins before substrate addition measured after 3 mins by thin-layer chromatographic analysis
T1 sequence (whole entry): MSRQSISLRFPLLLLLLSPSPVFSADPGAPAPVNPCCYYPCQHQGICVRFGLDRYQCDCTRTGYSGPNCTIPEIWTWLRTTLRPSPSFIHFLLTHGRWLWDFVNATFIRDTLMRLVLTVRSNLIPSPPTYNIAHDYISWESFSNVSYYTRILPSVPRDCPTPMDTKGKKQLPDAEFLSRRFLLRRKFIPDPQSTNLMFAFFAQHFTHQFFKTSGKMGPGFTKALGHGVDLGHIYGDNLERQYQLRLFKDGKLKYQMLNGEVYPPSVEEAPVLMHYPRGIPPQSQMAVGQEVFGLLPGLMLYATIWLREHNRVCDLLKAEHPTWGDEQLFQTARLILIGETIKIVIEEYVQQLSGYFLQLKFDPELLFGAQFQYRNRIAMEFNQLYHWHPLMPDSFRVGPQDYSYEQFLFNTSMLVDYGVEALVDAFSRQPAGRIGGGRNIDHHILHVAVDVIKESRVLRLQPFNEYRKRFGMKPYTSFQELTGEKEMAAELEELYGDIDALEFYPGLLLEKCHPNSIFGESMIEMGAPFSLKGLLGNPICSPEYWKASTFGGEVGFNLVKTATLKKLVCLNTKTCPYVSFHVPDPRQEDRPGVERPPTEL
Summary of the method: (§1)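 Purified ovine COX-1 or murine COX-2 preincubated with a single 4 μM inhibitor concentration for 17 min. […] Reaction quenched; radioactive products extracted and quantified. Mean ± SEM of two experiments.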

[2] = molecular target: T2, Prostaglandin G/H synthase 2 (Mus musculus) (UniProt Q05769); assay: Inhibition of mouse COX-2 using [14C] arachidonic acid as substrate at 4 uM preincubated for 17 mins before substrate addition measured after 3 mins by thin-layer chromatographic analysis; summary of the method: as §1
T2 sequence (whole entry): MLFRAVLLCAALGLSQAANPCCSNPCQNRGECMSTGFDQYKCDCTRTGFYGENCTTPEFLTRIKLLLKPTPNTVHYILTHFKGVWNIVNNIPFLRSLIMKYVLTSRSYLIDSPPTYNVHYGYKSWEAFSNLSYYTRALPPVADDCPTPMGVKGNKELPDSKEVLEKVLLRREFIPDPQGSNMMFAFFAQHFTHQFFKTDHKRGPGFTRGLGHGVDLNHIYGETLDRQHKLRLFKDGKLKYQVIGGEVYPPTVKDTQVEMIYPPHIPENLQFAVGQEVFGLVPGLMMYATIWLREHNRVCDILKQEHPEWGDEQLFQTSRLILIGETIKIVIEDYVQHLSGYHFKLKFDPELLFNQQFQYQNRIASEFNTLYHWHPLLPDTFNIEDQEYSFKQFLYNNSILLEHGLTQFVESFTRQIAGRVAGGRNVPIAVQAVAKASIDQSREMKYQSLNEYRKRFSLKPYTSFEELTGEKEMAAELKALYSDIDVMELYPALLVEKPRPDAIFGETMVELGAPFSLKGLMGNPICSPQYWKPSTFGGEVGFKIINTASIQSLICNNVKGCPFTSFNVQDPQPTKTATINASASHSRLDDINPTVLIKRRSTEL

| SMILES | inhibition [1] [%] | inhibition [2] |
| --- | --- | --- |
| O=C(O)CC1=C/C(=C\c2ccc3ccccc3c2)c2ccc(F)cc21 | 75 | 34% |
| O=C(O)CC1=C/C(=C\c2ccccc2)c2ccc(F)cc21 | 74 | 34% |
| O=C(O)CC1=C/C(=C\c2ccc3cccnc3c2)c2ccc(F)cc21 | 58 | 16% |
| C[S+]([O-])c1ccc(/C=C2\C=C(CC(=O)O)c3cc(F)ccc32)cc1 (stereo not given) | 27 | 8.5% |
| O=C(O)CC1=C/C(=C\c2ccc(C(F)(F)F)cc2)c2ccc(F)cc21 | 81 | 60% |
| C#CCOc1ccc(/C=C2\C=C(CC(=O)O)c3cc(F)ccc32)cc1OCC | 68 | 20% |
| O=C(O)CC1=C/C(=C\c2ccc([S+]([O-])C(F)(F)F)cc2)c2ccc(F)cc21 (stereo not given) | 51 | 15% |
| O=C(O)CC1=C/C(=C\c2ccc(Br)cc2)c2ccc(F)cc21 | 73 | 34% |
| COc1ccc(-c2cccc(/C=C3\C=C(CC(=O)O)c4cc(F)ccc43)n2)cc1 | 35 | 56% |
| CSc1ccc(/C=C2\C=C(CC(=O)NS(=O)(=O)c3ccc(OC(F)(F)F)cc3)c3cc(F)ccc32)cc1 | 47 | 32% |
| O=C(O)CC1=C/C(=C\c2cccc(-c3ccc(F)cc3)n2)c2ccc(F)cc21 | 17 | 81% |
| C#Cc1ccc(/C=C2\C=C(CC(=O)O)c3cc(F)ccc32)cc1 | 62 | 17% |
| CCOC(=O)C(C)(C)C1=C/C(=C\c2cccc(-c3ccc(F)cc3)n2)c2ccc(F)cc21 | 24 | 21% |
| O=C(O)CC1=C/C(=C\c2ccc(-c3ccccc3)nc2)c2ccc(F)cc21 | 55 | 5% |
| CSc1ccc(/C=C2\C=C(CC(=O)NS(=O)(=O)c3ccc(C(C)C)cc3)c3cc(F)ccc32)cc1 | 45 | 2% |
| Cc1nc(-c2ccccc2)ncc1/C=C1\C=C(CC(=O)O)c2cc(F)ccc21 | 19 | 19% |
| CSc1ccc(/C=C2\C=C(CC(=O)NS(=O)(=O)c3ccccc3C)c3cc(F)ccc32)cc1 | 60 | 36% |
| O=C(O)CC1=C/C(=C\c2ccc(-c3ccc(C(F)(F)F)cc3)cc2)c2ccc(F)cc21 | 31 | 15% |
| Cc1ccc(/C=C2\C=C(CC(=O)O)c3cc(F)ccc32)cc1 | 52 | 13% |
| COc1ccc(/C=C2\C=C(CC(=O)O)c3cc(F)ccc32)cc1 | 62 | 22% |
| CCOC(=O)C(C)(C)C1=C/C(=C\c2cn(C)c3ccccc23)c2ccc(F)cc21 | 47 | 22% |
| CCOC(=O)C(C)(C)C1=C/C(=C\c2ccc(-c3ccccc3)cc2)c2ccc(F)cc21 | 26 | 2% |
| CCOC(=O)C(C)(C)C1=C/C(=C\c2cc(-c3ccc(C)cc3)on2)c2ccc(F)cc21 | 37 | 0% |
| O=C(O)CC1=C/C(=C\c2cccc(-c3cccs3)n2)c2ccc(F)cc21 | 15 | 28% |
| O=C(O)CC1=C/C(=C\c2ccc3c(c2)Cc2ccccc2-3)c2ccc(F)cc21 | 70 | 26% |
| COc1ccc2c(c1)C(CC(=O)O)=C/C2=C\c1ccc(-c2ccccc2)cc1 | 38 | 2% |
| CCOC(=O)C(C)(C)C1=C/C(=C\c2ccc(SC)cc2)c2ccc(F)cc21 | 43 | 0% |
| CC(C(=O)O)C1=C/C(=C\c2ccc(-c3ccccc3)cc2)c2ccc(F)cc21 (stereo not given) | 30 | inactive |

| SMILES | inhibition [1] [%] | inhibition [2] |
| --- | --- | --- |
| CSc1ccc(/C=C2\C=C(CC(=O)NS(=O)(=O)c3ccc(C)cc3)c3cc(F)ccc32)cc1 | 55 | 20% |
| CSc1ccc(/C=C2\C=C(C(C)(C)C(=O)O)c3cc(F)ccc32)cc1 | 17 | 16% |
| CSc1ccc(/C=C2\C=C(CC(=O)NS(C)(=O)=O)c3cc(F)ccc32)cc1 | 21 | 7% |
| CCOC(=O)CC1=C/C(=C\c2ccc(C(=O)OCC)cc2)c2ccc(F)cc21 | 39 | 0% |
| CS(=O)(=O)c1ccc(-c2cccc(/C=C3\C=C(CC(=O)O)c4cc(F)ccc43)n2)cc1 | 13 | 54% |
| CCOC(=O)C(C)C1=C/C(=C\c2ccc(-c3ccccc3)cc2)c2ccc(F)cc21 (stereo not given) | 30 | 0% |
| O=C(O)CC1=C/C(=C\c2cccc(-c3ccc4c(c3)OCO4)n2)c2ccc(F)cc21 | 59 | 43% |
| CSc1ccc(/C=C2\C=C(CC(=O)NS(=O)(=O)c3ccc(C(C)=O)cc3)c3cc(F)ccc32)cc1 | 3.5 | 26% |
| CCOC(=O)CC1=C/C(=C\c2ccc(SC)cc2)c2ccc(F)cc21 | 20 | 0% |
| CCOC(=O)C(C)(C)C1=C/C(=C\c2cccc(-c3ccccc3)c2)c2ccc(F)cc21 | 24 | 4% |
| O=C(O)CC1=C/C(=C\c2ccc(S(=O)(=O)C(F)(F)F)cc2)c2ccc(F)cc21 | 34 | 16% |
| CCOC(=O)C(C)(C)C1=C/C(=C\c2cnc(-c3ccccc3)nc2C)c2ccc(F)cc21 | 25 | 9% |
| O=C(O)CC1=C/C(=C\c2ccc3cccnc3n2)c2ccc(F)cc21 | 14 | 42% |
| COC(=O)CC1=C/C(=C\c2ccc(SC)cc2)c2ccc(F)cc21 | 39 | 9% |
| CSc1ccc(/C=C2\C=C(CC(=O)NS(=O)(=O)c3ccc(C(F)(F)F)cc3)c3cc(F)ccc32)cc1 | 48 | 19% |
| CSc1ccc(-c2ccc(/C=C3\C=C(CC(=O)O)c4cc(F)ccc43)cc2)cc1 | 68 | 18% |
| CSc1ccc(/C=C2\C=C(CC(=O)NS(=O)(=O)c3ccc(F)cc3)c3cc(F)ccc32)cc1 | 44 | 20% |
| O=C(O)CC1=C/C(=C\c2ccc(-c3ccc(F)cc3)cc2)c2ccc(F)cc21 | 33 | 16% |
| O=C(O)CC1=C/C(=C\c2cnc(-c3ccccc3)nc2)c2ccc(F)cc21 | 35 | 8% |
| CC(C)(C)Oc1ccc(/C=C2\C=C(CC(=O)O)c3cc(F)ccc32)cc1 | 17 | 5% |
| CSc1ccc(/C=C2\C=C(CC(N)=O)c3cc(F)ccc32)cc1 | 21 | 5% |
| O=C(O)CC1=C/C(=C\c2cccc3ccccc23)c2ccc(F)cc21 | 53 | 7% |
| CCOC(=O)C(C)(C)C1=C/C(=C\c2ccc(-c3ccccc3)c(F)c2)c2ccc(F)cc21 | 40 | 15% |
| O=C(CC1=C/C(=C\c2ccc(-c3ccccc3)cc2)c2ccc(F)cc21)NS(=O)(=O)C(F)(F)F | 99 | 15% |
| COc1ccc(S(=O)(=O)NC(=O)CC2=C/C(=C\c3ccc(SC)cc3)c3ccc(F)cc32)cc1 | 58 | 8% |
| O=C(O)CC1=C/C(=C\c2ccc(-c3ccc(F)nc3)cc2)c2ccc(F)cc21 | 27 | 10% |
| CSc1ccc(/C=C2\C=C(CC(=O)OC(C)C)c3cc(F)ccc32)cc1 | 27 | 0% |
